This note sets out measurements from publication PMC3428507 (Journal of molecular biology, 2012).

Test [1] relates to Pf1 PHD1/MBD (residues 48–241). Kind of test: NMR of 15N-labeled Pf1 PHD1/MBD with MRG15 proteins. The test is classed as binding, human.
In test [2] the test system is Pf1 PHD1 (residues 48–116). Kind of test: NMR of 15N-labeled Pf1 PHD1 with full-length MRG15 and Pf1 MBD. The test is classed as binding, human. Conditions: 1:1 mixture with full-length MRG15; pH 7.5, 25 °C.
The next test concerns the target Pf1 PHD1 (Homo sapiens, UniProt Q96QT6). In words: NMR of mixture of 15N-MRG15 CD and 15N-Pf1 PHD1. The test is classed as binding. The following applies: 1:1 mixture, absence of histone targets. The gist of the method: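 Both proteins were recombinant, expressed in E. coli BL21(DE3) and uniformly 15N-labelled by growth in M9 minimal medium with 15N-ammonium sulfate. They were purified by affinity resin, TEV cleavage and reversed-phase HPLC, then lyophilized; labelling was confirmed by ESI-MS. Pf1 PHD1 was refolded in 6 M Gdn-HCl with 50 mM DTT (42 °C, 5 h), given ZnSO4, and gel-filtered. Concentrations were measured spectrophotometrically.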

The subject of a further test is H3 (1-42). In words: 15N-labeled H3. The test is classed as binding, human. Conditions: 80 μM 15N-H3, 2 equivalents unlabeled Pf1 PHD1; 20 mM Tris-d11 pH 6.0, 50 mM NaCl, 10 μM ZnSO4, 15 mM DTT, 25 °C.

B1: full-length MRG15: full-length MRG15 (residues 1–323) (protein)
chain: MAPKQDPKPKFQEGERVLCFHGPLLYEAKCVKVAIKDKQVKYFIHYSGWNKNWDEWVPESRVLKYVDTNLQKQRELQKANQEQYAEGKMRGAAPGKKTSGLQQKNVEVKTKKNKQKTPGNGDGGSTSETPQPPRKKRARVDPTVENEETFMNRVEVKVKIPEELKPWLVDDWDLITRQKQLFYLPAKKNVDSILEDYANYKKSRGNTDNKEYAVNEVVAGIKEYFNVMLGTQLLYKFERPQYAEILADHPDAPMSQVYGAPHLLRLFVRIGAMLAYTPLDEKSLALLLNYLHDFLKYLAKNSATLFSASDYEVAPPEYHRKAV
modifications: left off: His tag (from the vector pMCSG7), end not stated, state not stated
With B1, in test [1] (equimolar, 20 mM Tris pH 7.5, 50 mM NaCl, 10 μM ZnSO4, 15 mM DTT, 0.2% NaN3, 25 °C), the “effect on 15N-Pf1 PHD1/MBD spectrum” value is on record as “disappearance of most of the resonances belonging to the PHD1 domain”. For the same molecule, the “effect on 15N-PHD1 spectrum without Pf1 MBD” value in test [2] is on record as “little or no perturbations compared to the apo-PHD1”.

B2: MRG15 CD: MRG15 CD (residues 1–90) (protein)
chain: MAPKQDPKPKFQEGERVLCFHGPLLYEAKCVKVAIKDKQVKYFIHYSGWNKNWDEWVPESRVLKYVDTNLQKQRELQKANQEQYAEGKMR
modifications: left off: His6, N-terminal, cleaved
For the molecule B2, the “involvement of MRG15 CD in PHD1 interactions” value in test [1] (1D 1H NMR of Pf1 PHD1/MBD-MRG15 complex (Supp. Fig. S4)) is “appeared to be not involved in PHD1 interactions”. For the same molecule, the “direct interaction of MRG15 CD and Pf1 PHD1” value with Pf1 PHD1 is given as “largely unperturbed”.

B3: PHD1: human Pf1 PHD1 domain (residues 48–116) (protein)
chain: RRSGRATNHDSCDSCKEGGDLLCCDHCPAAFHLQCCNPPLSEEMLPPGEWMCHRCTVRRKKREQKKELG
modifications: left off: GST, end not stated, cleaved
For B3, in the test with H3 (1-42), the “perturbation of H3 (1-42) resonances” value is “The amide resonances of Thr3 and Lys4 were broadened beyond detection upon PHD1 addition while that of Thr6 was significantly broadened”.
